From ChEMBL document CHEMBL3734675, “Synthesis, antimycobacterial and antibacterial activity of fluoroquinolone derivatives containing an 3-alkoxyimino-4-(cyclopropylanimo)methylpyrrolidine moiety” (2015)

Key:
Type in all cases: functional
Escherichia coli [1] = assay: Antibacterial activity against extended-spectrum beta-lactamase producing Escherichia coli 14-1 after 18 to 24 hrs by two-fold serial dilution method
Procedure, shortened: (§1)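 Twofold serial dilution in agar media against Gram-positive and Gram-negative strains. Plates incubated at 35 °C for 18–24 h. MIC read as the lowest compound concentration giving complete inhibition of bacterial growth.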

Klebsiella pneumoniae [2] = assay: Antibacterial activity against extended-spectrum beta-lactamase producing Klebsiella pneumoniae 14-17 after 18 to 24 hrs by two-fold serial dilution method; procedure, shortened: as §1
Enterococcus faecium [3] = assay: Antibacterial activity against Enterococcus faecium 14-2 after 18 to 24 hrs by two-fold serial dilution method; procedure, shortened: as §1
Enterococcus faecalis [4] = assay: Antibacterial activity against Enterococcus faecalis 14-1 after 18 to 24 hrs by two-fold serial dilution method; procedure, shortened: as §1
[5] = system: Staphylococcus epidermidis; assay: Antibacterial activity against methicillin-resistant Staphylococcus epidermidis 14-37 after 18 to 24 hrs by two-fold serial dilution method
Procedure, shortened: (§2)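 Agar media, standard twofold serial dilution. MIC is the lowest concentration giving complete inhibition of bacterial growth after incubation at 35 °C for 18–24 h. Ciprofloxacin and levofloxacin were run as comparators.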

Staphylococcus aureus [6] = assay: Antibacterial activity against methicillin-resistant Staphylococcus aureus 14-4 after 18 to 24 hrs by two-fold serial dilution method; procedure, shortened: as §2
Pseudomonas aeruginosa [7] = assay: Antibacterial activity against Pseudomonas aeruginosa ATCC 27853 after 18 to 24 hrs by two-fold serial dilution method; procedure, shortened: as §1
Escherichia coli [8] = assay: Antibacterial activity against Escherichia coli ATCC 25922 after 18 to 24 hrs by two-fold serial dilution method; procedure, shortened: as §1
Escherichia coli [9] = assay: Antibacterial activity against extended-spectrum beta-lactamase producing Escherichia coli 14-2 after 18 to 24 hrs by two-fold serial dilution method; procedure, shortened: as §1
Klebsiella pneumoniae [10] = assay: Antibacterial activity against extended-spectrum beta-lactamase producing Klebsiella pneumoniae 14-19 after 18 to 24 hrs by two-fold serial dilution method; procedure, shortened: as §1
Staphylococcus aureus [11] = assay: Antibacterial activity against methicillin-sensitive Staphylococcus aureus 14-4 after 18 to 24 hrs by two-fold serial dilution method; procedure, shortened: as §1
Streptococcus pneumoniae = assay: Antibacterial activity against methicillin-resistant Streptococcus pneumoniae ATCC 19615 after 18 to 24 hrs by two-fold serial dilution method; procedure, shortened: as §2
Klebsiella pneumoniae [12] = assay: Antibacterial activity against extended-spectrum beta-lactamase producing Klebsiella pneumoniae 14-18 after 18 to 24 hrs by two-fold serial dilution method; procedure, shortened: as §1
Staphylococcus aureus [13] = assay: Antibacterial activity against methicillin-sensitive Staphylococcus aureus 14-1 after 18 to 24 hrs by two-fold serial dilution method; procedure, shortened: as §1
Pseudomonas aeruginosa [14] = assay: Antibacterial activity against Pseudomonas aeruginosa 14-15 after 18 to 24 hrs by two-fold serial dilution method; procedure, shortened: as §1
Escherichia coli [15] = assay: Antibacterial activity against Escherichia coli 14-2 after 18 to 24 hrs by two-fold serial dilution method; procedure, shortened: as §1
[16] = system: Staphylococcus epidermidis; assay: Antibacterial activity against methicillin-resistant Staphylococcus epidermidis 14-21 after 18 to 24 hrs by two-fold serial dilution method; procedure, shortened: as §2
Escherichia coli [17] = assay: Antibacterial activity against Escherichia coli 14-1 after 18 to 24 hrs by two-fold serial dilution method; procedure, shortened: as §1
Pseudomonas aeruginosa [18] = assay: Antibacterial activity against Pseudomonas aeruginosa 14-16 after 18 to 24 hrs by two-fold serial dilution method; procedure, shortened: as §1
[19] = system: Staphylococcus epidermidis; assay: Antibacterial activity against methicillin-sensitive Staphylococcus epidermidis 14-2 after 18 to 24 hrs by two-fold serial dilution method; procedure, shortened: as §1
Enterococcus faecium [20] = assay: Antibacterial activity against Enterococcus faecium 14-5 after 18 to 24 hrs by two-fold serial dilution method; procedure, shortened: as §1
Klebsiella pneumoniae [21] = assay: Antibacterial activity against Klebsiella pneumoniae 14-2 after 18 to 24 hrs by two-fold serial dilution method; procedure, shortened: as §1
Staphylococcus aureus [22] = assay: Antibacterial activity against Staphylococcus aureus CMCC 26003 after 18 to 24 hrs by two-fold serial dilution method; procedure, shortened: as §1
[23] = system: Staphylococcus epidermidis; assay: Antibacterial activity against methicillin-resistant Staphylococcus epidermidis 14-39 after 18 to 24 hrs by two-fold serial dilution method; procedure, shortened: as §2
Pseudomonas aeruginosa [24] = assay: Antibacterial activity against Pseudomonas aeruginosa 14-9 after 18 to 24 hrs by two-fold serial dilution method; procedure, shortened: as §1
Staphylococcus aureus [25] = assay: Antibacterial activity against methicillin-resistant Staphylococcus aureus 14-5 after 18 to 24 hrs by two-fold serial dilution method; procedure, shortened: as §2
Klebsiella pneumoniae [26] = assay: Antibacterial activity against Klebsiella pneumoniae 14-4 after 18 to 24 hrs by two-fold serial dilution method; procedure, shortened: as §1
Enterococcus faecium [27] = assay: Antibacterial activity against Enterococcus faecium 14-6 after 18 to 24 hrs by two-fold serial dilution method; procedure, shortened: as §1
Staphylococcus aureus [28] = assay: Antibacterial activity against methicillin-sensitive Staphylococcus aureus 14-3 after 18 to 24 hrs by two-fold serial dilution method; procedure, shortened: as §1
Klebsiella pneumoniae [29] = assay: Antibacterial activity against Klebsiella pneumoniae 14-3 after 18 to 24 hrs by two-fold serial dilution method; procedure, shortened: as §1
[30] = system: Staphylococcus epidermidis; assay: Antibacterial activity against methicillin-resistant Staphylococcus epidermidis 14-22 after 18 to 24 hrs by two-fold serial dilution method; procedure, shortened: as §2
Klebsiella pneumoniae [31] = assay: Antibacterial activity against Klebsiella pneumoniae 14-1 after 18 to 24 hrs by two-fold serial dilution method; procedure, shortened: as §1
Enterococcus faecalis [32] = assay: Antibacterial activity against Enterococcus faecalis 14-2 after 18 to 24 hrs by two-fold serial dilution method; procedure, shortened: as §1
Pseudomonas aeruginosa [33] = assay: Antibacterial activity against Pseudomonas aeruginosa 14-14 after 18 to 24 hrs by two-fold serial dilution method; procedure, shortened: as §1

Measured: MIC

CO/N=C1/CN(c2c(F)cc3c(=O)c(C(=O)O)cn4c3c2OC[C@@H]4C)CC1CNC1CC1 (some centres undefined)
> 64 µg/mL: Escherichia coli [1] | Enterococcus faecium [3] | Enterococcus faecalis [4] | Staphylococcus aureus [6] | Escherichia coli [9] | Pseudomonas aeruginosa [14] | Escherichia coli [15] | [16] | Escherichia coli [17] | [19] | [23] | Klebsiella pneumoniae [26] | Klebsiella pneumoniae [29] | [30] | Pseudomonas aeruginosa [33]
0.5 µg/mL: Escherichia coli [8]
> 128 µg/mL: Enterococcus faecium [27]
32 µg/mL: Klebsiella pneumoniae [21] | Klebsiella pneumoniae [31]
4 µg/mL: Klebsiella pneumoniae [2] | Klebsiella pneumoniae [12] | Staphylococcus aureus [22]
64 µg/mL: [5] | Pseudomonas aeruginosa [7] | Staphylococcus aureus [13] | Pseudomonas aeruginosa [18] | Enterococcus faecium [20] | Pseudomonas aeruginosa [24] | Staphylococcus aureus [25]
16 µg/mL: Staphylococcus aureus [11] | Staphylococcus aureus [28] | Enterococcus faecalis [32]
8 µg/mL: Klebsiella pneumoniae [10] | Streptococcus pneumoniae

CCO/N=C1/CN(c2nc3c(cc2F)c(=O)c(C(=O)O)cn3C2CC2)CC1CNC1CC1 (centres undefined)
128 µg/mL: Staphylococcus aureus [6] | Escherichia coli [9] | Escherichia coli [15] | Escherichia coli [17] | [19] | Klebsiella pneumoniae [26] | Klebsiella pneumoniae [29]
0.125 µg/mL: Enterococcus faecalis [32]
32 µg/mL: Enterococcus faecium [3] | [5] | Pseudomonas aeruginosa [14] | Klebsiella pneumoniae [21] | Klebsiella pneumoniae [31] | Pseudomonas aeruginosa [33]
64 µg/mL: Enterococcus faecalis [4]
< 0.008 µg/mL: Staphylococcus aureus [22]
8 µg/mL: Escherichia coli [1] | Klebsiella pneumoniae [2] | Pseudomonas aeruginosa [7] | Klebsiella pneumoniae [10] | Staphylococcus aureus [11] | Klebsiella pneumoniae [12] | Staphylococcus aureus [13] | Pseudomonas aeruginosa [24] | Staphylococcus aureus [25] | Enterococcus faecium [27] | Staphylococcus aureus [28]
2 µg/mL: Escherichia coli [8] | Streptococcus pneumoniae
16 µg/mL: [16] | Pseudomonas aeruginosa [18] | Enterococcus faecium [20] | [23] | [30]

C[C@H]1COc2c(N3CCN(C)CC3)c(F)cc3c(=O)c(C(=O)O)cn1c23.C[C@H]1COc2c(N3CCN(C)CC3)c(F)cc3c(=O)c(C(=O)O)cn1c23.O [LEVOFLOXACIN]
16 µg/mL: Klebsiella pneumoniae [26] | Klebsiella pneumoniae [31]
8 µg/mL: Escherichia coli [9] | Staphylococcus aureus [13] | Escherichia coli [15] | Escherichia coli [17] | Klebsiella pneumoniae [21] | Staphylococcus aureus [25]
64 µg/mL: [5] | Staphylococcus aureus [6] | Klebsiella pneumoniae [10] | [16] | Enterococcus faecium [20] | [23] | Enterococcus faecium [27]
4 µg/mL: Escherichia coli [1]
0.5 µg/mL: Staphylococcus aureus [11] | Pseudomonas aeruginosa [24]
> 128 µg/mL: [19]
0.25 µg/mL: Staphylococcus aureus [22]
128 µg/mL: Enterococcus faecalis [4]
32 µg/mL: Enterococcus faecium [3] | Klebsiella pneumoniae [29] | [30]
0.125 µg/mL: Escherichia coli [8] | Staphylococcus aureus [28]
1 µg/mL: Enterococcus faecalis [32]

CO/N=C1/CN(c2nc3c(cc2F)c(=O)c(C(=O)O)cn3C2CC2)CC1(C)CNC1CC1 (centres undefined)
0.25 µg/mL: Streptococcus pneumoniae | Staphylococcus aureus [28]
64 µg/mL: Klebsiella pneumoniae [2] | Klebsiella pneumoniae [10] | Klebsiella pneumoniae [12] | Pseudomonas aeruginosa [14] | Pseudomonas aeruginosa [18] | Klebsiella pneumoniae [31] | Pseudomonas aeruginosa [33]
32 µg/mL: Escherichia coli [1] | Pseudomonas aeruginosa [7]
2 µg/mL: [23] | Enterococcus faecium [27] | [30]
> 128 µg/mL: Escherichia coli [9] | Escherichia coli [15] | Escherichia coli [17] | Klebsiella pneumoniae [26] | Klebsiella pneumoniae [29]
< 0.008 µg/mL: Staphylococcus aureus [22]
4 µg/mL: Enterococcus faecium [3] | [5] | Staphylococcus aureus [6] | [16] | Enterococcus faecium [20] | Staphylococcus aureus [25]
0.5 µg/mL: Escherichia coli [8] | Staphylococcus aureus [11] | Staphylococcus aureus [13] | Enterococcus faecalis [32]
16 µg/mL: Enterococcus faecalis [4] | [19] | Pseudomonas aeruginosa [24]
128 µg/mL: Klebsiella pneumoniae [21]
